According to publication PMC7126824 (European Journal of Medicinal Chemistry, 2011):
Read-outs that look alike come from different tables or passages of the source. One block for each molecule: values may come before it.

What was measured:
[1] = test system: HEL (human lung fibroblast) cells; assay: Cytostatic activity: inhibition of cell proliferation; type: cell-based; conditions: read-out: IC50 (50% inhibitory concentration)
[2] = test system: HeLa (human cervix carcinoma) cells; assay: Cytostatic activity: inhibition of tumor cell proliferation; type: cell-based; conditions: read-out: IC50 (50% inhibitory concentration)
How it was run: (§1)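 Exponentially growing tumour cells were seeded in 96-well plates with a range of test-compound concentrations: CEM lymphocytes at 75,000 cells/well for 3 days, HeLa cervix carcinoma cells at 20,000 cells/well for 4 days. Viable cells were counted with a Coulter counter. The 50% value is the concentration inhibiting tumour cell proliferation by 50%.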

[3] = test system: CEM (human lymphocyte) cells; assay: as above; type: cell-based; conditions: read-out: IC50 (50% inhibitory concentration)
How it was run: as §1

[4] = test system: MDCK, HEL, CrFK, HeLa and CEM cells; assay: Cytostatic activity over the cell culture panel of Table 4; type: cell-based; conditions: read-out: IC50, range over the cell cultures
HCMV AD-169 strain = assay: Antiviral assay: inhibition of virus-induced cytopathicity in HEL cell cultures; type: cell-based, human cytomegalovirus; conditions: Human betaherpesvirus 5, AD169, HEL, read-out: EC50 against HCMV AD-169 strain
HCMV Davis strain = assay: as above; type: cell-based, human cytomegalovirus; conditions: Human betaherpesvirus 5, HEL, read-out: EC50 against HCMV Davis strain

- IC50 [2]: 7.1 µM
- IC50 ([3]; Homo sapiens, CCRF-CEM): 10 µM
Compound: S=C(NN=Cc1ccc(Cl)s1)Nc1ccccc1 [Compound 2, 5-Chlorothiophene-2-carboxaldehyde-N(4)phenyl thiosemicarbazone]
- IC50 [1]: 10.4 µM
- IC50 [4]: 7.1 to 57.8 µM

Compound: N.N.[Cl][Pt][Cl] [cisplatinum, reference compound]
- IC50 ([3]; CEM cells): 2.2 µM

- EC50 (HCMV AD-169 strain): 5 µM
- EC50 (HCMV Davis strain): 3.4 µM
Compound: Nc1nc(O)c2ncn(COC(CO)CO)c2n1 [ganciclovir]
